The results in this text go back to ChEMBL document CHEMBL1821716, “Pyrazolopyridine inhibitors of B-RafV600E. Part 2: structure-activity relationships” (Bioorg Med Chem Lett, 2011).

The nature of test [1]: Inhibition of basal ERK phosphorylation in human MALME-3M cells. It is filed as cell-based.
Test [2] concerns the target T1, Aurora kinase A (Homo sapiens) (UniProt O14965).
T1 sequence (whole entry): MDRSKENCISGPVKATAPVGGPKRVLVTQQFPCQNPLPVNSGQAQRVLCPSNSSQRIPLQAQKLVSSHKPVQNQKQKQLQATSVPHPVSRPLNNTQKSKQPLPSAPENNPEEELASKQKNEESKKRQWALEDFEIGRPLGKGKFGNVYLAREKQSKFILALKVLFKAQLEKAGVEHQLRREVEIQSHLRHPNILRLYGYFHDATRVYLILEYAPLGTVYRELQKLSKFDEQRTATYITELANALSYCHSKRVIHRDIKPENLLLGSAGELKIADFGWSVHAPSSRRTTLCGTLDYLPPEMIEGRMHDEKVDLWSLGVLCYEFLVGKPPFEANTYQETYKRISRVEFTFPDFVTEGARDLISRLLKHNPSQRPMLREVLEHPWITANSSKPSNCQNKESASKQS
As to the kind of experiment: Inhibition of aurora A at 1 uM. The method in brief:
(§1)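 Kinase selectivity panel reported as percent inhibition of each kinase at a single test-compound concentration. Values are means of at least two experiments.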

For test [3], the target named is Tyrosine-protein kinase Fgr (Homo sapiens) (UniProt P09769). Description: Inhibition of FGR at 1 uM. The method in brief:
as §1

In test [4] the target is Receptor-type tyrosine-protein kinase FLT3 (Homo sapiens) (UniProt P36888). As to the kind of experiment: Inhibition of FLT3 at 1 uM. The essentials: as §1
Chain of Receptor-type tyrosine-protein kinase FLT3 (Homo sapiens) (P36888 whole entry): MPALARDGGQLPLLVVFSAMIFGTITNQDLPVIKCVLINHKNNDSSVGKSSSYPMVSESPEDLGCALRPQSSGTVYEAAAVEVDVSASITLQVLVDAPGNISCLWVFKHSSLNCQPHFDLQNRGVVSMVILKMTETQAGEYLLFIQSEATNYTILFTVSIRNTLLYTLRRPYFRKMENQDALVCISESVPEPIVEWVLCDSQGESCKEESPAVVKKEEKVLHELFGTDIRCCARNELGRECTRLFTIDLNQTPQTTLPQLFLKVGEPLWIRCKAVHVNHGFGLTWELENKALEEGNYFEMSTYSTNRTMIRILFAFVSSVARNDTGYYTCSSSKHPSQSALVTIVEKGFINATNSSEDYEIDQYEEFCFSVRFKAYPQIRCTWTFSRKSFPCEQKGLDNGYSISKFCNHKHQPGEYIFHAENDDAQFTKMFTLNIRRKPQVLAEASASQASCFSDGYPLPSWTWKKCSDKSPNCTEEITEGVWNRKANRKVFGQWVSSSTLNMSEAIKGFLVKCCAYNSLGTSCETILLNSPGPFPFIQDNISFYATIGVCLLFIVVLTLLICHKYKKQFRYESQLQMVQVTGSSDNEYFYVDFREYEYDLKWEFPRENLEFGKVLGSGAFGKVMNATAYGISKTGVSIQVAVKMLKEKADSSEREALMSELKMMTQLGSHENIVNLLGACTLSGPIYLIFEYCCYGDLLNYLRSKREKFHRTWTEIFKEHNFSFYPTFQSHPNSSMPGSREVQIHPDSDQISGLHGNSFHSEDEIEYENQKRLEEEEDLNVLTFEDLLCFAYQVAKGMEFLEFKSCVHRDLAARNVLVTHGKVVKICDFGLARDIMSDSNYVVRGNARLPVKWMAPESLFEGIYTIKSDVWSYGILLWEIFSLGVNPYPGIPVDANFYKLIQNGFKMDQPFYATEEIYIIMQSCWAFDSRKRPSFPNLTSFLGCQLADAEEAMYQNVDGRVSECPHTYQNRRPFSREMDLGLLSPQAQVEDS
Test [5] concerns the target Tyrosine-protein kinase Lck (Homo sapiens) (UniProt P06239). Description: Inhibition of LCK at 1 uM. The essentials: as §1
Test [6] addresses Protein-tyrosine kinase 6 (Homo sapiens) (UniProt Q13882). Description: Inhibition of PTK6 at 1 uM. The method in brief:
as §1

The target of test [7] is Proto-oncogene tyrosine-protein kinase Src (Homo sapiens) (UniProt P12931). As to the kind of experiment: Inhibition of SRC at 1 uM. The method in brief:
as §1

The target of test [8] is Tyrosine-protein kinase Srms (Homo sapiens) (UniProt Q9H3Y6). Description: Inhibition of SRMS at 1 uM. The essentials: as §1
Chain of Tyrosine-protein kinase Srms (Homo sapiens) (Q9H3Y6 whole entry): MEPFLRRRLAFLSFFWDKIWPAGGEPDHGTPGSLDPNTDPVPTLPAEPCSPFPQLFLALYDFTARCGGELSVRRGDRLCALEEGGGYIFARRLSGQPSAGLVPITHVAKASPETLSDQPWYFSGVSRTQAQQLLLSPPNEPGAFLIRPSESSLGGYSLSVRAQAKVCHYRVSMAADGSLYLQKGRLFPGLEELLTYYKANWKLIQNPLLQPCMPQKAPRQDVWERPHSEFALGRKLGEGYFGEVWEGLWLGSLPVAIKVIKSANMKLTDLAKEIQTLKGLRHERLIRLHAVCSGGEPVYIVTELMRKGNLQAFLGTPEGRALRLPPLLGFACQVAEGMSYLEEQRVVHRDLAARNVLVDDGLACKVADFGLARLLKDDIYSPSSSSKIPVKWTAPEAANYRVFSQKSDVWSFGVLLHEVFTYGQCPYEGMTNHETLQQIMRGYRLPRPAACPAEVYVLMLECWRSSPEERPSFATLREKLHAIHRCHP
Test [9] addresses Serine/threonine-protein kinase B-raf (Homo sapiens, UniProt P15056, V600E). As to the kind of experiment: Inhibition of full length B-Raf V600E mutant.

Broadly, the IC50 is the midpoint of a concentration-inhibition curve. Low readings indicate higher potency, high ones lower potency. In general, inhibition refers to the change of the read-out against control, counted positive when it falls.

Chain of Protein-tyrosine kinase 6 (Homo sapiens) (Q13882 whole entry, looked up): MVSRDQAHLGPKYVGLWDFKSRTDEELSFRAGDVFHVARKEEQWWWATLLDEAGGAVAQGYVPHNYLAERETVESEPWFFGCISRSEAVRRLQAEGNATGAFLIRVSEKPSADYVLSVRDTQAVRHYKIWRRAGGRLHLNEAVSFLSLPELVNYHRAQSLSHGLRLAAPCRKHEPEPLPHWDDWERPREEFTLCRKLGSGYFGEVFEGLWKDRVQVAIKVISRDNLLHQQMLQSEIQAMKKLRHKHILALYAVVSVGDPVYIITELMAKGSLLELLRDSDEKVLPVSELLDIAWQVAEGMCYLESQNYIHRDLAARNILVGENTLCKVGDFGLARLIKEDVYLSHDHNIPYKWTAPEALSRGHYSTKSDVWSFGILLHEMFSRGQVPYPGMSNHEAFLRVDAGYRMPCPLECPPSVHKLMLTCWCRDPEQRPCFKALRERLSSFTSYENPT
Chain of Proto-oncogene tyrosine-protein kinase Src (Homo sapiens) (P12931 2-536 limits assumed): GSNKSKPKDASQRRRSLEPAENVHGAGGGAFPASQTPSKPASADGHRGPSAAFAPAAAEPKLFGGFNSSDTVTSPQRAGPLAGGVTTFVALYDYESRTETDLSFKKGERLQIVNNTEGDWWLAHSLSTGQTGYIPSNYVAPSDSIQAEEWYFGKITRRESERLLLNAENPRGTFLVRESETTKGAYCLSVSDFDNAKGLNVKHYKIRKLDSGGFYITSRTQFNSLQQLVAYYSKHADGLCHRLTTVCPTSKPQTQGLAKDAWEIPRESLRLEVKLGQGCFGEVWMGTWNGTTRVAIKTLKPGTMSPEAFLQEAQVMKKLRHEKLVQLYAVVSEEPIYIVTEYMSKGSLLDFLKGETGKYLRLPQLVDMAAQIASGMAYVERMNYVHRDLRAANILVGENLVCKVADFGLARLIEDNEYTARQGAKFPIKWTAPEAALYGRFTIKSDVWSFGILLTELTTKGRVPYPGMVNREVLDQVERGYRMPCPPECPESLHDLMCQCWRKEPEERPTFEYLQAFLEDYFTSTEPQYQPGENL
Chain of Tyrosine-protein kinase Lck (Homo sapiens) (P06239 2-509 limits assumed): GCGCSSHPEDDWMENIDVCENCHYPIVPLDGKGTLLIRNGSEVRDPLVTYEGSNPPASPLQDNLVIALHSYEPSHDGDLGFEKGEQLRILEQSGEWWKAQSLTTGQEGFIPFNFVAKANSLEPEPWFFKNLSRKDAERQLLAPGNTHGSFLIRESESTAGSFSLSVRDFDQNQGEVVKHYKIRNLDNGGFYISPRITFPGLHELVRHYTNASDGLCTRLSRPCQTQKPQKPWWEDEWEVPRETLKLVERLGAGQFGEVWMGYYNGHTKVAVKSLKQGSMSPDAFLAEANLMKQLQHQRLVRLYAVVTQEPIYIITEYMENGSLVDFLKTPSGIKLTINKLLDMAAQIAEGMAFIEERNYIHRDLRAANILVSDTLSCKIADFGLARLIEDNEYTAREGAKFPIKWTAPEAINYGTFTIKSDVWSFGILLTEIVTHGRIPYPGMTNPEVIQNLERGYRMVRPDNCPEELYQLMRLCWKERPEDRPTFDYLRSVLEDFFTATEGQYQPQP
Chain of Tyrosine-protein kinase Fgr (Homo sapiens) (P09769 2-529 limits assumed): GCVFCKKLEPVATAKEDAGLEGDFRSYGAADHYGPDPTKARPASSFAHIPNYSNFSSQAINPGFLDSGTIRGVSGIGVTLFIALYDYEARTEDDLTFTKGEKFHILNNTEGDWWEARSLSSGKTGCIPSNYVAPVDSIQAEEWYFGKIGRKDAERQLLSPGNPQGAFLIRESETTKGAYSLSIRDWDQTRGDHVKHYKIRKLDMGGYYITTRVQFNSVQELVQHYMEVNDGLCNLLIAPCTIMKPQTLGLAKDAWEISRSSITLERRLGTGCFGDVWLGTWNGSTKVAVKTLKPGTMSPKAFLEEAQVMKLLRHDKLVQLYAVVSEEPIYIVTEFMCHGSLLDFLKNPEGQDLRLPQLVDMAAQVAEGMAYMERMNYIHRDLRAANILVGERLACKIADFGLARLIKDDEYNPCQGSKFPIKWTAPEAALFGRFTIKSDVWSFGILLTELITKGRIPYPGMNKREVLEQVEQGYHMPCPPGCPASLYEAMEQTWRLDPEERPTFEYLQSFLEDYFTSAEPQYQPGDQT
Chain of Serine/threonine-protein kinase B-raf (P15056 2-766 V600E limits assumed): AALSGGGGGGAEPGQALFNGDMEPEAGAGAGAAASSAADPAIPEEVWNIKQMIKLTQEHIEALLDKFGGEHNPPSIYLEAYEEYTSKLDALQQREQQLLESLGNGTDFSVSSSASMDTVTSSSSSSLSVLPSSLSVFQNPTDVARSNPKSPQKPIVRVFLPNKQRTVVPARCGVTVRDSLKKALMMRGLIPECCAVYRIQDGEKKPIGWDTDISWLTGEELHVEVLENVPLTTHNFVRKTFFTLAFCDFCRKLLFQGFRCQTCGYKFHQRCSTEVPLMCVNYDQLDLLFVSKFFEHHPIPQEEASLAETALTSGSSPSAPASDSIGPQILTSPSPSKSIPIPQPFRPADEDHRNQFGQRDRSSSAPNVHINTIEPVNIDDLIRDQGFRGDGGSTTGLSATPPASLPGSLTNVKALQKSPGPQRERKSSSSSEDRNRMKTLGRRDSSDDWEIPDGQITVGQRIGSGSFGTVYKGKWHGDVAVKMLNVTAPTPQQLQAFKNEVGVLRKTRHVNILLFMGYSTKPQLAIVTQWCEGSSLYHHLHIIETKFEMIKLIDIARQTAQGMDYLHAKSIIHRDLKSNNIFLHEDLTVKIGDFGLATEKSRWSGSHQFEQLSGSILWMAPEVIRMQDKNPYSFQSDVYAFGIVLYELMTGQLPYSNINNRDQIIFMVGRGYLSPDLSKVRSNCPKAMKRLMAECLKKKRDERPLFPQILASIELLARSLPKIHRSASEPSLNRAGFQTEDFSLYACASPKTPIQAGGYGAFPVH

Compound `CCCS(=O)(=O)Nc1ccc(F)c(C(=O)Nc2cnc3[nH]nc(OC)c3c2)c1F` came in with an IC50 in test [1] of 19 nM. For the same compound, the inhibition in [2] turned out to be 1%; in [3], 88%; in test [4] it was 52%; in [5], 56%; in test [6], 83%; in [7], 22%. In test [8], the inhibition was determined as 94%.
Take `COc1n[nH]c2ncc(NC(=O)c3c(F)ccc(NS(=O)(=O)N4CCCC4)c3F)cc12`: the IC50 in test [9] came to 8.6 nM; in test [1], 18 nM. Further, the inhibition in test [2] turned out to be 47%; in [3], 101%; in test [4] it was 85%; in test [5], 90%; in test [6], 105%; in [7] it was 52%. In addition, in test [8], the inhibition is 105%.
On to `COc1n[nH]c2ncc(NC(=O)c3c(F)ccc(NS(=O)(=O)c4cccc(F)c4)c3F)cc12`, for which the IC50 was 0.7 nM in [9] and 12 nM in test [1]. The inhibition turned out to be 52% in test [2]; 98% in test [3]; 77% in test [4]; 96% in test [5]; 101% in test [6]; 77% in test [7]. Also, in test [8], the inhibition is 98%.
